# Screens from PubChem.
# This is a sample that favours compounds with a hit; in the whole collection about 2.5% have one here.
# NR2E3 ag-1 = NR2E3 (human) agonism | AID 2300 | hit rate 0.12% among 320,000 | Q9Y5X4 | inhibition of corepressor binding, % at 4.78 µM | GST-NR2E3/biotin-RetCOR TR-FRET, 1536-well;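 active = percent inhibition above the cutoff of mean plus 3 SD of all tested compounds, set per screening campaign, cut at about 20% in these data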;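 also: 0% = DMSO wells and 100% = biotin wells as full block of FRET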
# Target sequence (Q9Y5X4 whole entry, looked up): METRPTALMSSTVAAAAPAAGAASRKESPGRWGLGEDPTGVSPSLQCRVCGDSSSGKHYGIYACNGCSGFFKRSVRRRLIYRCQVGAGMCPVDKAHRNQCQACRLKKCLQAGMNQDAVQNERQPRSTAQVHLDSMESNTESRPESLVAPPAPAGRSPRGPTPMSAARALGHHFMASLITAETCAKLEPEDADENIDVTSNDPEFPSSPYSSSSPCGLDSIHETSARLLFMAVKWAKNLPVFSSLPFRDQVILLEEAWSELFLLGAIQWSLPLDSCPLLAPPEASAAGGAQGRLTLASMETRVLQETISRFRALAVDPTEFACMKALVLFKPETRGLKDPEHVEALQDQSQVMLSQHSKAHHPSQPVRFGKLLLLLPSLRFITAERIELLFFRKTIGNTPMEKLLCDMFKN
#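 Test system – NR2E3–RetCOR corepressor complex · Quantity – NR2E3 fusion 1.35 nM · Buffer or medium – Tris pH 7.5 · Incubation – Compound–protein incubation for 5 h at 4 °C · Technique – TR-FRET, Eu(K)-anti-GST donor, streptavidin-D2 acceptor, ex 340, em 617/671 nm · Evaluation – percent inhibition of 671/617 nm emission ratio versus biotin and DMSO controls · Plate – 1536-well format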
# ADAM17 inh = inhibits human ADAM17; inhibition, % at 6.95 µM; recombinant ADAM17, EDANS/DABCYL FRET peptide cleavage; hit rate 0.83% among 370,000; P78536;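 active = inhibition above the mean of compounds lying between control limits plus 3 SD, set per campaign, cut at about 8.5% in these data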;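 also: 0% = DMSO-only wells as the low control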
# KLK7 zymogen act = activators of human kallikrein-7 zymogen; activation, % at 7 µM; P49862; AID 652039; purified proKLK7, EDANS-DABCYL substrate fluorescence; 100% is mature enzyme control, 0% vehicle; hit rate 0.9% among 370,000;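 active = activation above the mean of all tested compounds plus 3 SD, computed per campaign excluding outliers beyond control limits, cut at about 13% in these data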
# Target sequence (P49862 whole entry, looked up): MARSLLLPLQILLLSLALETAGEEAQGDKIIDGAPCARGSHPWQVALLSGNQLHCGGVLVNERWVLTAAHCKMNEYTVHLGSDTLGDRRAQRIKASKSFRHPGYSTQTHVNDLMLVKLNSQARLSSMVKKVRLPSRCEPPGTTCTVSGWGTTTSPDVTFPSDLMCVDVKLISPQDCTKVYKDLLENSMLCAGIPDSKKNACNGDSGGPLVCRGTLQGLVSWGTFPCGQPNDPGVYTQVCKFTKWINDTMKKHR
# ADAM10 inh = inhibits human ADAM10 | O14672 | recombinant ADAM10, EDANS/DABCYL FRET peptide cleavage, 3 h | inhibition, % at 7 µM | hit rate 0.62% among 370,000;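 active = inhibition above a per-campaign cutoff equal to the mean of compounds falling between control-based bounds plus 3 SD, cut at about 20% in these data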;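 also: 0% = DMSO wells while the 100% control is not disclosed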
# JMJD2C inh = human JMJD2C demethylase inhibition; Q9H3R0; GST-JMJD2C(1-420) H3K9me3 demethylation, DELFIA europium; inhibition, % at 2.35 µM; hit rate 0.069% among 330,000; AID 2099;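 active = more than half of a compound's replicate wells show inhibition beyond 50%, single wells judged on their own value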;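 also: signal counts dimethyl H3K9 product captured on neutravidin plate; 0% = median of DMSO wells and 100% = 0.3 times that DMSO median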
# NR2E3 ag-2 = activates human NR2E3 receptor | Q9Y5X4 | CHO-S Gal4-NCOR/VP16-NR2E3 two-hybrid, luciferase | inhibition of corepressor binding, % at 3.98 µM | hit rate 0.35% among 360,000 | AID 602229;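 active = inhibition above the mean of all tested compounds plus 3 SD, cut at about 70% in these data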;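 also: 0% = DMSO with NR2E3 transfected cells and 100% = cells lacking NR2E3 construct; higher means lower luciferase signal from less NR2E3 corepressor binding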
# NR2E3 ag confirm = confirmation of human NR2E3 agonists | CHO-S mammalian two-hybrid NR2E3-NCOR, luciferase luminescence | AID 624378 | hit rate 51% among 2,300 | shares compounds with NR2E3 ag-2 | inhibition, % at 3.98 µM;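 active = average inhibition above a cutoff equal to the mean inhibition of all tested compounds plus one SD, cut at about 70% in these data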;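 also: 0% = DMSO in NR2E3 cells and 100% = DMSO in cells lacking NR2E3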
# VP16 counter = counter-screen for NR2E3 agonists: GAL4-VP16 reporter inhibitors; hit rate 29% among 2,300; shares compounds with NR2E3 ag-2; CHO-S GAL4-VP16 luciferase reporter, luminescence; inhibition, % at 3.98 µM;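 active = mean inhibition above a cutoff equal to the average over all tested compounds plus one standard deviation, cut at about 70% in these data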;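 also: luciferase from a UAS reporter driven by GAL4-VP16 transactivation; 0% = DMSO with VP16-transfected cells and 100% = DMSO with cells lacking VP16; higher means less reporter light so more repression of VP16 activity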
# Active calls of the source: *; i = inactive; x = no result shown.
SMILES,NR2E3 ag-1,ADAM17 inh,KLK7 zymogen act,ADAM10 inh,JMJD2C inh,NR2E3 ag-2,NR2E3 ag confirm,VP16 counter
CC(C)=CCC/C(C)=C/CNC(=O)C[C@H]1C[C@H](C(=O)N2CCOCC2)[C@@]2(CCC3CCCC3)c3[nH]c4cc(CCC(=O)N(C)C)ccc4c3CCN2C1=O,x,-1.5,-0.1,-2.7,x,8.7,x,x
COc1ccc(/C(C)=N/NC(=S)NCCc2ccccc2)cc1,1.1,1.2,0.2,2.2,-0.4,70.1,1.6,1.0
Cc1ccc(Nc2c(-c3ccccn3)nc3cccc(C)n23)cc1,0.7,4.8,-0.4,15.7,-17.5,96.4*,97.5*,83.0*
CCCCCCCNC(=O)COc1ccc2c(c1)C(=O)CC(C)(C)O2,2.0,-461.8,-5.3,i,-1.3,-18.7,x,x
CCOc1ccc(-n2c(SCC(=O)Nc3cccc4ccccc34)nnc2-c2ccco2)cc1,x,4.0,-0.8,4.0,x,x,x,x
O=C1Cc2c([nH]c3ccc([N+](=O)[O-])cc23)-c2ccccc2N1,x,-2.4,0.6,-3.6,x,85.4*,97.2*,71.2*
CC(OC(=O)CNC(=O)C1CCCCC1)C(=O)NCc1ccccc1 (stereo unspecified),x,1.1,-0.5,-4.7,0.2,-12.7,x,x
COc1ccccc1CNc1nc(NCc2ccccc2SC)c2sccc2n1,x,1.6,0.5,7.6,x,80.1*,85.2*,69.7
Cc1ccc(CNC(=O)c2ccc(Cn3nc(C)cc3C)o2)cc1,2.6,-2.8,0.5,-5.0,10.2,0.7,x,x
CCOC(=O)c1c(NC(=O)/C=C\C(=O)O)sc(C)c1-c1ccccc1,3.1,-4.5,0.3,-8.9,5.8,-5.2,x,x
Cn1nnnc1Sc1ncnc2scc(-c3ccccc3Br)c12,2.7,-3.9,0.0,-0.5,7.2,64.1,26.7,58.7
Cc1nc2cc(NCc3nc4ccccc4n3Cc3ccccc3)ccc2n1C,0.8,-6.5,0.1,-25.6,-5.0,58.5,-109.1,-122.3
CC(C)(C)OC(=O)N1Cc2ccccc2C[C@H]1C(=O)NCC(=O)Nc1ccc2c(c1)OCCO2,-2.0,-2.3,1.0,-1.6,-7.1,58.8,26.7,7.6
COC(=O)[C@@]12CCCCC3=C1N(CCC3)C(=O)[C@H]2CC(=O)NCc1cccs1,x,-0.6,0.6,-1.5,x,x,x,x
CCc1noc(C)c1C(=O)OC(C)C(=O)Nc1ccc(Cl)cn1 (stereo unspecified),2.0,0.4,0.6,3.6,-4.2,25.2,x,x
COc1ccc(OCCOc2ccc(S(=O)(=O)N3CCCC3)cc2[N+](=O)[O-])cc1,-1.2,1.2,-0.1,9.2,x,16.4,x,x
CN1C(=O)C[C@@](C#N)(C(=O)Nc2nc3ccc(F)cc3s2)[C@H]1c1ccccc1,x,0.7,0.0,-2.4,x,x,x,x
CC(C)C[C@H](NC(=O)c1[nH]cnc1C(=O)Nc1ccc(CNC(=O)OC(C)(C)C)cc1)C(=O)OCc1ccccc1,-0.1,-1.3,0.1,5.1,0.8,9.3,x,x
COC(=O)[C@]12C[C@H](CC(=O)N3CCN(C(=O)C4CC4)CC3)C(=O)N(CCC3=CCCCC3)C1=C[C@H](C(C)(C)C)O[C@@H]2C,x,1.8,0.2,7.9,x,x,x,x
COc1ccc(NC2c3ccccc3C(=O)N2Cc2ccccc2Cl)cc1OC (stereo unspecified),-0.8,-2.6,1.0,13.1,71.9,69.2,71.2*,-7.8
O=C1C=C(c2ccc3[nH]ccc3c2)CCC1,-1.1,1.8,0.0,0.7,-2.6,-47.5,x,x
Cc1ccc(NC(=O)CNC(=O)c2cccc(C)c2)nc1,2.4,2.2,0.5,2.5,-6.3,52.9,75.0*,18.5
O=C(Nc1cccc(O)c1)c1c(O)c2ccccc2[nH]c1=O,2.3,-8.1,0.1,-11.5,1.5,-154.5,x,x
CNC(=O)c1c(N)sc2c1CCCCC2,3.2,x,x,x,1.7,x,x,x
CN=c1scc(-c2cccs2)n1/N=C/c1ccccc1O,-1.6,0.4,-26.9,-4.5,-5.7,95.4*,90.0*,82.3*
SMILES,NR2E3 ag-1,ADAM17 inh,KLK7 zymogen act,ADAM10 inh,JMJD2C inh,NR2E3 ag-2,NR2E3 ag confirm,VP16 counter
C=CCn1c(SCC(=O)Nc2sccc2C(N)=O)nc2sc(CC)cc2c1=O,1.8,3.6,0.2,5.5,-2.7,58.9,62.1,56.5
CCn1c(=O)c(C(=O)Nc2nc3ccccc3[nH]2)c(O)c2ccccc21,2.1,-11.3,-1.4,-22.2,-1.8,56.7,13.6,44.2
Cc1ccc(NC(=O)CSc2nc(=O)n(CCCN3CCOCC3)c3c2CCCC3)c(C)c1,0.8,-1.8,-0.4,-9.5,15.0,4.6,x,x
CCn1nc(NC(C)=O)c2cc3cccc(C)c3nc21,0.1,-7.1,2.3,-22.8,8.8,-21.0,x,x
C/C(=N\NC(=S)NC1CCCCC1)c1ccccc1,-1.7,1.9,0.3,7.2,0.4,55.3,26.8,-43.2
O=c1[nH]c2cc([N+](=O)[O-])ccc2c2ccccc12,x,-1.8,0.0,-13.2,x,2.8,x,x
COc1ccc(N2CCN(S(=O)(=O)c3ccc4c(c3)NC(=O)C(C)S4)CC2)cc1 (stereo unspecified),1.0,-4.6,-0.1,-1.0,-1.2,64.1,37.7,29.1
COc1ccc([C@@]23Oc4cc(OC)cc(OC)c4[C@]2(O)[C@H](O)[C@H](C(=O)N(C)C)[C@H]3c2ccccc2)cc1,x,3.6,-0.2,9.1,x,101.4*,98.4*,96.0*
CSc1nc(N)nc2c1ncn2CC(=O)N1CCN(Cc2c(C)cc(C)cc2C)CC1,x,-0.5,0.8,-4.9,5.6,80.2*,61.8,67.6
CCOC(=O)c1cc(C(=O)OCC)c(=O)[nH]c1SCc1ccccc1,1.4,-3.7,-0.3,1.3,8.1,-2.4,x,x
COc1cccc2c(=O)ccoc12,0.9,-28.4,1.8,-71.7,-0.1,-13.8,x,x
CN1OC[C@@H]2CN[C@H](c3ccc(-c4cc5ccccc5o4)cc3)C[C@@H]21,x,x,x,x,x,91.5*,78.5*,68.0
COc1cccc(-c2nnc(SCC(=O)OC(C)C)n2-c2ccc(Cl)cc2)c1,x,1.5,-0.1,3.5,x,x,x,x
CCCCN(C)C(=O)CN1C(=O)C2CCCCN2C(=O)c2ccccc21 (stereo unspecified),x,3.9,-0.2,-9.3,x,x,x,x
O=C(NCc1ccncc1)c1ccc(-c2ccc(F)c(F)c2)c2ccoc12,x,-5.6,0.5,-13.7,x,84.1*,96.2*,82.2*
O=C(c1cncc(Br)c1)N1CCCc2ccccc21,-1.7,2.4,0.6,2.3,4.8,73.7*,-3.4,10.6
CC(/C=N/NC(=O)CSc1nnc(SCc2ccc(C)cc2)s1)=C\c1ccco1,x,3.0,-0.4,6.8,x,x,x,x
